The record followed here is ChEMBL document CHEMBL6177979, “Exploring the Phototherapeutic Applications of Mitochondria-Targeted COUPY Photocages of Antitumor Drugs” (J Med Chem, 2025).

By IC50 is commonly meant the concentration needed to halve the response being measured.

Series [1] in a line: Photochemical property of compound assessed as uncaging quantum yields. Format: physicochemical. Summed up:
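Uncaging quantum yields derived from photon flux (DAE actinometry) together with photolysis rate parameters. Photolysis run in PBS/ACN 8:2 at 37 °C under a 530 nm-centred LED.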

The nature of series [2]: Phototoxic index, ratio of IC50 for cytotoxicity against human HeLa cells assessed as reduction in cell viability incubated for 2 hrs under dark condition by MTT assay to IC50 for photocytotoxicity in human HeLa cells assessed as reduction in cell viability irradiated with 550 nm 4 mW/cm^-2 green-yellow […] and measured after 48 hrs by MTT assay. The series is classed as toxicity, cell-based. The settings on record: read-out: Ratio IC50. In outline: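 Phototoxic index is dark IC50 divided by light IC50, HeLa MTT assay. Cells had 1 h compound in the dark, then 1 h dark or 550 nm LED (4 mW/cm2 pulsed, 7.2 J cm–2), then 48 h after medium change.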
Background: Formazan colour is commonly taken as a measure of viable cells.

A short description of series [3]: Drug localization in lysosome of human HeLa cells at 1 uM incubated for 30 mins by Lysotracker green dye based analysis. Format: ADME, subcellular. The settings on record: 0.5 h. In outline: (§1)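 HeLa cells incubated with compound (1 μM) for 30 min at 37 °C in nonsupplemented DMEM. LysoTracker Green FM added for the last 5 min and WGA Alexa Fluor 633 for the last 20 min. Cells washed with DPBS and imaged live by confocal at 37 °C: compound excited at 561 nm (570–670 nm), LTG at 488 nm, WGA at 633 nm. Pearson's coefficient from 5 stacks, about 25 cells each.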

Series [4] concerns HeLa. Kind of series: Photocytotoxicity in human HeLa cells assessed as reduction in cell viability irradiated with 550 nm 4 mW/cm^-2 green-yellow LED light for 1 hr and measured after 48 hrs in presence of CLB by MTT assay. The series is classed as toxicity, cell-based. The settings on record: 49 h. In outline: (§2)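 HeLa or U87-MG cells seeded at 5000/well in DMEM with 10% FBS and 1% penicillin-streptomycin, grown 24 h. Compound added at 0–200 μM final (0.5% DMSO) for 1 h at 37 °C in the dark. Then 1 h dark or 550 nm pulsed LED (4 mW/cm2, 1 min on/1 min off; 7.2 J cm–2). Medium refreshed, 48 h incubation, MTT read-out. IC50 from sigmoidal dose–response curves, n = 3.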

In series [5] the test system is HeLa. Kind of series: Cytotoxicity against human HeLa cells assessed as reduction in cell viability at 100 uM incubated for 2 hrs under dark condition by MTT assay. Format: functional, cell-based. In outline: as §2
Series [6] can be described thus: Photoactivation of the compound in PBS/ACN irradiation with visible light at 530 nm 150 mW cm2 incubated for 2 hrs by RP-HPLC analysis. The arrangement: dose or concentration left out as unconfirmed. The settings on record: buffer. Summed up:
(§3)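 Caged compound (20 μM) with 4-dimethylaminopyridine internal standard (20 μM) in PBS/ACN 8:2 at 37 °C. First held 2 h in the dark for stability, then irradiated with a 470–750 nm LED centred at 530 nm while stirred. Release followed by RP-HPLC with formic acid/water–ACN gradients.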

The nature of series [7]: Induction of singlet oxygen quantum yield under irradiation with green light 505 nm 100 mW/cm2 by. Format: functional. In outline:
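Singlet oxygen quantum yield measured in air-saturated DCM (bubbled 15 min). DPBF trap at ~1.0 absorbance (50 μM); compound absorbance set to 0.06 at 505 nm. Irradiated with LED at 505 ± 35 nm, 100 mW cm–2.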

A short description of series [8]: Photophysical property of the compound assessed as fluorescence quantum yield. Format: physicochemical. In outline: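 Fluorescence quantum yield by the comparative method against cresyl violet in ethanol (ΦF 0.54). Optically matched solutions with absorbance below 0.1 at 540 nm excitation. Calculated from integrated emission, absorbance and refractive indexes.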

The subject of series [9] is HeLa. In words: Photocytotoxicity in human HeLa cells assessed as reduction in cell viability irradiated with 550 nm 4 mW/cm^-2 green-yellow LED light for 1 hr and measured after 48 hrs in presence of 4-PBA by MTT assay. Format: toxicity, cell-based. The settings on record: 49 h. Summed up:
as §2

Series [10] is described as follows: Drug uptake in human HeLa cells assessed as increase in fluorescence intensity at 1 uM incubated for 30 mins by DAPI staining based confocal microscopic analysis. The settings on record: 0.5 h. Format: ADME, cell-based. In outline: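 HeLa cells seeded on glass-bottom dishes in DMEM with 10% FBS. After 24 h, incubated 30 min at 37 °C with compound (1 μM) in supplemented DMEM. Washed three times with DPBS, kept in phenol red-free low-glucose DMEM, imaged live by confocal with 561 nm excitation and 570–670 nm detection.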

Series [11] is described as follows: Induction of ROS generation in PBS buffer assessed as increase in singlet oxygen by measuring increase in SOSG fluorescence intensity at 10 uM irradiated with green light 505 nm 100 mW/cm2 for 15 mins by SOSG probe based analysis. The series is classed as functional. In outline: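 Cell-free fluorogenic probe test. Compound (10 μM) in PBS with 2% DMSO plus SOSG (5 μM, singlet oxygen) or DHR123 (10 μM, superoxide), irradiated with green LED light (505 ± 35 nm, 100 mW cm–2), with the rise in probe fluorescence followed. Positive references were Rose Bengal (SOSG) and methylene blue (DHR123). Scavenger controls used sodium azide-saturated PBS (singlet oxygen) or tiron-saturated PBS (superoxide).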

The nature of series [12]: Induction of ROS generation in PBS buffer assessed as increase in superoxide anion radical level by measuring increase in DHR123 fluorescence intensity at 10 uM irradiated with 505 nm 100 mW/cm2 green light for 15 mins by DHR123 probe based analysis.
Series [13] is described as follows: Drug localization in […] of human HeLa cells at 1 uM incubated for 30 mins by Lysotracker green dye based confocal scanning microscopic analysis. The settings on record: 0.5 h. The series is classed as ADME, subcellular. Summed up: as §1
A short description of series [14]: Drug localization in lysosome of human HeLa cells at 1 uM incubated for 30 mins by wheat germ agglutinin alexa fluor 633 probe based analysis. Format: ADME, subcellular. The settings on record: 0.5 h. In outline: as §1
The nature of series [15]: Photoactivation of the compound in PBS/ACN incubated for 2 hrs by RP-HPLC analysis. The settings on record: buffer. Summed up: as §3
The nature of series [16]: Drug localization in Endosome of human HeLa cells at 1 uM incubated for 30 mins by wheat germ agglutinin alexa fluor 633 probe based analysis. The series is classed as ADME, subcellular. The settings on record: 0.5 h. Summed up: as §1
The subject of series [17] is HeLa. Kind of series: Photocytotoxicity in human HeLa cells assessed as reduction in cell viability irradiated with 550 nm 4 mW/cm^-2 green-yellow LED light for 1 hr and measured after 48 hrs by MTT assay. The settings on record: 49 h. The series is classed as toxicity, cell-based. In outline: as §2
Series [18] can be described thus: Drug accumulation in human HeLa cells assessed as mitochondrial localization at 2 uM incubated for 30 mins by Hoechst 33342 staining based live cell confocal microscopic analysis. The series is classed as ADME. The settings on record: 0.5 h. In outline:
(§4)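 Live HeLa cells (DMEM, 4.5 g/L glucose, 10% FBS, pen-strep) on glass-bottom dishes; 24 h after seeding, incubated 30 min at 37 °C with compound (1 or 2 μM) in DMEM + 10% FBS. Cells were washed three times with DPBS and imaged at 37 °C, 5% CO2 in phenol-red-free low-glucose DMEM. Excitation 561 nm, emission 570–670 nm. For co-staining, MitoTracker Green FM (0.1 μM) was co-incubated 30 min in nonsupplemented DMEM and excited at 488 nm.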

The test system of series [19] is U-87 MG. Kind of series: Cytotoxicity against human U-87 MG cells assessed as reduction in cell viability incubated for 2 hrs under dark condition by resazurin assay. The series is classed as functional, cell-based. The settings on record: U-87MG ATCC. A general note: The colour change of resazurin is a common sign of viable cells or microbes.
Series [20] has as its system U-87 MG. In words: Cytotoxicity against human U-87 MG cells assessed as reduction in cell viability incubated for 2 hrs under dark condition by MTT assay. Format: functional, cell-based, U-87MG ATCC. Summed up:
as §2

Series [21] is described as follows: Photocytotoxicity in human U-87 MG cells assessed as reduction in cell viability irradiated with 550 nm 4 mW/cm^-2 green-yellow LED light for […] and measured after 48 hrs by MTT assay. Format: toxicity, cell-based, U-87MG ATCC. Summed up: as §2
Series [22] is described as follows: Drug localization in lysosome of human HeLa cells at 1 uM incubated for 30 mins by Lysotracker green dye based confocal scanning microscopic analysis. Format: ADME, subcellular. The settings on record: 0.5 h. Summed up: as §1
The nature of series [23]: Drug localization in mitochondria of human HeLa cells at 1 uM incubated for 30 mins by Mito-tracker green dye based confocal scanning microscopic analysis. The series is classed as ADME. The settings on record: 0.5 h. In outline: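 Cells washed with DPBS and imaged live by confocal at 37 °C with 5% CO2: compound excited at 561 nm (detection 570–670 nm), MTG at 488 nm. Colocalization coefficients from 5 stacks of about 25 cells.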

A short description of series [24]: Drug accumulation in human HeLa cells assessed as mitochondrial localization at 1 uM incubated for 30 mins by Hoechst 33342 staining based live cell confocal microscopic analysis. The settings on record: 0.5 h. Format: ADME. Summed up:
as §4

Activity calls are given as the source filed them. The calls are words filed in the database; no cut-off is given here.

Turning to `CCN(CC)c1ccc2c(c1)O/C(=C(/C#N)c1cc[n+](CCC[N+](C)(C)C)cc1)C=C2C(C)OC(=O)CCCc1ccc(N(CCCl)CCCl)cc1.[Cl-].[Cl-]` (stereo not drawn), the Activity in [1] is 1.07e-05; in the series on HeLa [4] it was “Non-toxic”; in series [6], “Active”; in [7], below 0.01; in series [8], 0.09; in the series with HeLa [9], “Non-toxic”. Also, the Activity entry in series [15] was “Active”; in the series on HeLa [17] it was “Non-toxic”. Moreover, the selectivity ratio at 48 h in series [2] was found to be 3.7. Also, the Drug uptake result in [3], in series [10], in series [13], in [14] and in [16] was “Active” throughout. In the series on HeLa [5], the IC50 was determined as 41 µM. For the same molecule, the result in series [11] and in series [12] was Active.
`CCCCCC[n+]1ccc(/C(C#N)=C2/C=C(C(C)O)c3ccc(N(CC)CC)cc3O2)cc1.[Cl-]` (stereo not drawn): in series [2], the selectivity ratio at 48 h is 40. In series [18], the Drug uptake result is recorded as “Active”. In the series on HeLa [5], the IC50 stood at 27.2 µM. Also, the Activity in series [8] is reported as 0.26. Besides, the result in [11] and in series [12] was Active.
As to `O=C(O)CCCc1ccc(N(CCCl)CCCl)cc1` [CHLORAMBUCIL], in the series with HeLa [5], the IC50 is above 100 µM.
As to `CCCCCC[n+]1ccc(/C(C#N)=C2/C=C(C(C)OC(=O)CCCc3ccc(N(CCCl)CCCl)cc3)c3ccc(N(CC)CC)cc3O2)cc1.[Cl-]` (stereo not drawn), the Activity in series [1] is 1.3e-05; with HeLa [4] it was “Non-toxic”; in [6], “Active”; in series [7] it was below 0.01; in series [8] it was 0.07; in the series on HeLa [9], “Non-toxic”. Further, the Activity entry in series [15] is listed as “Active”; with HeLa [17], “Non-toxic”. The selectivity ratio at 48 h in series [2] is 40. In addition, the result (in the series on U-87 MG [19]; in [11]; in series [12]) was Active. Besides, the IC50 amounted to 3.76 µM with HeLa [5] and 6.72 µM in the series with U-87 MG [20]. For the same molecule, the IC50 at 48 h in series [21] was determined as 0.12 µM. For the same molecule, the Drug uptake result in [22], in [10] and in series [23] was “Active” each time.
With `CCCCCC[n+]1ccc(/C(C#N)=C2/C=C(C(C)OC(=O)CCCc3ccccc3)c3ccc(N(CC)CC)cc3O2)cc1.[Br-]` (stereo not drawn), the Activity was 3.89e-05 in [1]; “Active” in series [6]; 0.05 in series [7]; 0.23 in series [8]; “Active” in [15]. Moreover, in [2], the selectivity ratio at 48 h was found to be 131. In addition, the IC50 in the series with HeLa [5] turned out to be 3.54 µM. Also, the Drug uptake result in series [22], in series [10], in [23] and in series [24] was “Active” in each case. Further, the result in series [11] and in series [12] was Active.
`O=C(O)CCCc1ccccc1`: the IC50 with HeLa [5] was above 100 µM.
In the case of `CCCCCC[n+]1ccc(/C(C#N)=C2/C=C(C)c3ccc(N(CC)CC)cc3O2)cc1`, the outcome in series [11] and in series [12] was Active.
